For 21 compounds, inhibition results are on record in PubChem BioAssay AID652011 (Sanford-Burnham Center for Chemical Genomics, 2013).

Where “and” joins values, the source holds several entries; their conditions need not be identical. Identical values can stand only once.

Chain of Endothelial PAS domain-containing protein 1 (Homo sapiens) (Q99814 whole entry, looked up, the tested form may be a part): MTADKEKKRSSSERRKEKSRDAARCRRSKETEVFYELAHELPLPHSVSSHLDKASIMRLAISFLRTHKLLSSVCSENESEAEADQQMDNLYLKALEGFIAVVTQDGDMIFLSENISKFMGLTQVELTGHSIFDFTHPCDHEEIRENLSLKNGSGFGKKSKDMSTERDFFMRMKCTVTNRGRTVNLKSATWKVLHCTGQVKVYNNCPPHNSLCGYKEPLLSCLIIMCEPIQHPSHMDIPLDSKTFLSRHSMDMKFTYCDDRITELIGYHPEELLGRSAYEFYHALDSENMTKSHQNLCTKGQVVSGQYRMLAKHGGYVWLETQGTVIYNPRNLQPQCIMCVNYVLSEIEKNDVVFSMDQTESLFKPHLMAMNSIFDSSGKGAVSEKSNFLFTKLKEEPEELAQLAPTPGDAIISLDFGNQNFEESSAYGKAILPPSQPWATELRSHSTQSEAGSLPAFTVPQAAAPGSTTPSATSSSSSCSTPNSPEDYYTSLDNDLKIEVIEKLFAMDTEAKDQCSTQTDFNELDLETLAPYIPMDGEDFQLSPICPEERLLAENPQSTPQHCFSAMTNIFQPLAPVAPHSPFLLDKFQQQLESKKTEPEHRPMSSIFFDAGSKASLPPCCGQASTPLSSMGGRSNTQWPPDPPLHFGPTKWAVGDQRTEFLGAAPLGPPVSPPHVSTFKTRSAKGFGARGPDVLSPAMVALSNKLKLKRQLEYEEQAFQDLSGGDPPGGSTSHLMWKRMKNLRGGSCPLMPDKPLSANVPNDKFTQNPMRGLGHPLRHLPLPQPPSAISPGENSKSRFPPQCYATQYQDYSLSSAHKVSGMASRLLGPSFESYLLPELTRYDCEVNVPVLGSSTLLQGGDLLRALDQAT

The test has as its target Endothelial PAS domain-containing protein 1 (Homo sapiens) (UniProt Q99814). The test can be described thus: HIF reporter inhibition across pancreatic and renal lines – cell-based, luminescence, MIAPaCa-2, 786-0, panel, SAR follow-up (AID 652011). Particulars: MIAPaCa-2/PANC HIF reporter, luciferase luminescence, desferoxamine, overnight, HIF2a PANC, run 2; at 99 µM (top of the series). A digest of the protocol: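 Probe or stimulus: desferoxamine stimulus / Schedule: overnight compound incubation at 37 °C, 10 min reagent / Dosing: compounds from 10 mM and 0.3125 mM stocks, 1% DMSO final / Signal: luciferase luminescence with One-Glo reagent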
A word on the inhibition: it is the relative decrease from the control value, in per cent. For `CNC(=O)CCc1nc(-c2ccc(Cl)cc2)no1`, the inhibition was -17.8%.

Take `CCCNC(=O)CCc1nc(-c2ccc(C(C)(C)C)cc2)no1`: the inhibition worked out at 73%.

Consider `C=CCNC(=O)CCc1nc(-c2ccc(C(C)(C)C)cc2)no1`, for which the inhibition turned out to be 82%.

Consider `CC(C)(C)c1ccc(-c2noc(CCC(=O)Nc3cccc([N+](=O)[O-])c3)n2)cc1`, for which the inhibition amounted to 86.3%.

In the case of `CC(C)(C)c1ccc(-c2noc(CCC(=O)O)n2)cc1`, the inhibition stood at 124%.

With `CCNC(=O)CCc1nc(-c2ccc(CC)cc2)no1`, the inhibition is -47%.

In the case of `CNC(=O)CCc1nc(-c2ccc(C)cc2)no1`, the inhibition was determined as 76.6%.

`CCNC(=O)CCc1nc(-c2cccc(F)c2)no1`: the inhibition was -6.32%.

As for `CCN(CC)C(=O)CCc1nc(-c2ccc(C(C)(C)C)cc2)no1`, the inhibition was 76.8% and 78.5%.

For the compound `CCc1ccc(-c2noc(CCC(=O)NC3CC3)n2)cc1`, the inhibition is -46.2%.

`O=C(CCc1nc(-c2ccccc2)no1)NC1CC1`: the inhibition came to 56.6%.

For `CCc1ccc(-c2noc(CCC(=O)NC)n2)cc1`, the inhibition is -49.2%.

On to `CCCCc1ccc(-c2noc(CCC(=O)NC)n2)cc1`, for which the inhibition is -4.31%.

As to `COC(=O)CCc1nc(-c2ccc(C(C)(C)C)cc2)no1`, the inhibition amounted to 128%.

With `CCNC(=O)CCc1nc(-c2c(Cl)cccc2Cl)no1`, the inhibition was determined as 31.9%.

`CCCCc1ccc(-c2noc(CCC(=O)NC(C)CC)n2)cc1` (stereo unspecified): the inhibition stood at 37.9%.

In the case of `CN(C)C(=O)CCc1nc(-c2ccc(C(C)(C)C)cc2)no1`, the inhibition was 42.5% and -5.18%.

On to `CCCCc1ccc(-c2noc(CCC(=O)NCC)n2)cc1`, for which the inhibition is 9.61%.

Take `CC(C)(C)c1ccc(-c2noc(CCC(=O)NC3CCCCC3)n2)cc1`: the inhibition was 104%.

For the compound `CCCCc1ccc(-c2noc(CCC(=O)NC3CC3)n2)cc1`, the inhibition turned out to be 16%.

For the compound `CNC(=O)CCc1nc(-c2ccc(OC)cc2)no1`, the inhibition was -21.8%.
